The pIC50 is −log10 of the IC50, conventionally taken in molar units. As a reminder, the mortality is the percentage killed.

Data set [1] has as its target Acetylcholinesterase (Anopheles gambiae, UniProt Q869C3). In words: Inhibition of recombinant Anopheles gambiae AChE1 expressed in sf9 insect cells using acetylthiocholine iodide as substrate measured over 60 secs by Ellman assay. The essentials:
(§1)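 Enzyme source: secreted, non-purified recombinant protein in growth medium. Ellman assay at 30 °C in 0.1 M phosphate buffer pH 7.4 containing 0.2 mM DTNB and 1 mM acetylthiocholine iodide. Absorbance at 412 nm was followed over 60 s after substrate addition, immediately after inhibitor. Activity was expressed relative to the mean slope of eight uninhibited controls per plate.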
A general note: DTNB colorimetry detects thiols as they appear.

The target in data set [2] is Acetylcholinesterase (Anopheles gambiae, UniProt Q869C3, G122S). In words: Inhibition of recombinant Anopheles gambiae AChE1 G122S mutant expressed in sf9 insect cells using acetylthiocholine iodide as substrate measured over 60 secs by Ellman assay. In outline: as §1
In data set [3] the target is T1, Acetylcholinesterase (Homo sapiens, UniProt P22303). Briefly: Inhibition of recombinant human AChE using acetylthiocholine iodide as substrate measured over 60 secs by Ellman assay. In outline:
as §1

Data set [4] deals with Acetylcholinesterase (Aedes aegypti, UniProt Q6A2E2). In words: Inhibition of recombinant Aedes aegypti AChE1 expressed in sf9 insect cells using acetylthiocholine iodide as substrate measured over 60 secs by Ellman assay. In outline:
as §1

The nature of data set [5]: Selectivity ratio of IC50 for recombinant human AChE to IC50 for recombinant Anopheles gambiae AChE1. In outline: (§2)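 Ratio = IC50 for hAChE divided by the higher of the IC50 values for AaAChE1 and AgAChE1. All IC50 values came from the Ellman assay with secreted recombinant enzymes.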
Data set [6] can be described thus: Selectivity ratio of IC50 for recombinant human AChE to IC50 for recombinant Aedes aegypti AChE1. In outline:
as §2

Data set [7] concerns the target T1, Acetylcholinesterase. Briefly: Inhibition of recombinant human AChE at 1 mM using acetylthiocholine iodide as substrate measured over 60 secs by Ellman assay. As to conditions: 1 min, 1000 µM.
In data set [8] the target is Acetylcholinesterase (Anopheles gambiae) (UniProt Q869C3). In words: Inhibition of recombinant Anopheles gambiae AChE1 expressed in sf9 insect cells at 1 mM using acetylthiocholine iodide as substrate measured over 60 secs by Ellman assay.
Data set [9] deals with Acetylcholinesterase (Anopheles gambiae), Q869C3 [G122S]. In words: Inhibition of recombinant Anopheles gambiae AChE1 G122S mutant expressed in sf9 insect cells at 1 mM using acetylthiocholine iodide as substrate measured over 60 secs by Ellman assay.
Data set [10] addresses Acetylcholinesterase (Aedes aegypti) (UniProt Q6A2E2). In words: Inhibition of recombinant Aedes aegypti AChE1 expressed in sf9 insect cells at 1 mM using acetylthiocholine iodide as substrate measured over 60 secs by Ellman assay.
For data set [11], the system named is Aedes aegypti. In words: Insecticidal activity against five day old female adult Aedes aegypti Mombasa assessed as mortality at 4.26 ug administered topically measured after 24 hrs relative to control. Type of data set: functional. In outline: (§3)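 Mosquitoes were reared at 27–28 °C, ~80% humidity, on a 12/12 h light cycle. Insects were chilled on a −20 °C plate. 0.1 µl of compound in acetone was applied to the upper pronotum. Negative control was acetone alone. Afterwards mosquitoes were given glucose and kept in the insectary. Mortality was scored at 24 h, Abbott-corrected when control mortality exceeded 5%. Runs with control mortality ≥20% were discarded.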

Data set [12] deals with Aedes aegypti. Briefly: Insecticidal activity against five day old female adult Aedes aegypti Mombasa assessed as mortality rate at 60.4 ng administered via micro-injection measured after 48 hrs relative to control. It is filed as functional. The essentials:
(§4)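 Test compounds were made up at 100 mM in acetone, then diluted in mosquito saline (5% acetone final; 4.3% for propoxur). 23 nl was injected into the thoracic cavity of anesthetized females. Negative control was saline with matching acetone. Mosquitoes were then given glucose. Mortality was read at 24 and 48 h, Abbott-corrected when control mortality exceeded 5%. Runs with control mortality ≥20% were discarded.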

Data set [13] relates to Aedes aegypti. Briefly: Insecticidal activity against five day old female adult Aedes aegypti Mombasa assessed as mortality rate at 60.4 ng administered via micro-injection measured after 24 hrs relative to control. Type of data set: functional. The essentials: as §4
The test system of data set [14] is Aedes aegypti. In words: Insecticidal activity against five day old female adult Aedes aegypti Mombasa assessed as mortality rate at 53.6 ng administered via micro-injection measured after 48 hrs relative to control. It is filed as functional. The essentials: as §4
Data set [15] deals with Aedes aegypti. In words: Insecticidal activity against five day old female adult Aedes aegypti Mombasa assessed as mortality rate at 53.6 ng administered via micro-injection measured after 24 hrs relative to control. Type of data set: functional. The essentials:
as §4

Data set [16] has as its system Aedes aegypti. Briefly: Insecticidal activity against topically dosed female adult Aedes aegypti assessed as mortality measured after 24 hrs. Type of data set: functional. The essentials:
as §3

In data set [17] the test system is Aedes aegypti. In words: Insecticidal activity against five day old female adult Aedes aegypti Mombasa assessed as mortality rate at 52.7 ng administered via micro-injection measured after 48 hrs relative to control. It is filed as functional. In outline:
as §4

Data set [18] has as its system Aedes aegypti. Briefly: Insecticidal activity against five day old female adult Aedes aegypti Mombasa assessed as mortality rate at 52.7 ng administered via micro-injection measured after 24 hrs relative to control. Type of data set: functional. The essentials: as §4
Data set [19] relates to Aedes aegypti. In words: Insecticidal activity against topically dosed five day old female adult Aedes aegypti Mombasa assessed as mortality measured after 24 hrs. It is filed as functional. In outline:
as §3

Data set [20] deals with Aedes aegypti. In words: Insecticidal activity against five day old female adult Aedes aegypti Mombasa assessed as mortality rate at 57.3 ng administered via micro-injection measured after 48 hrs relative to control. It is filed as functional. In outline:
as §4

Data set [21] deals with Aedes aegypti. In words: Insecticidal activity against five day old female adult Aedes aegypti Mombasa assessed as mortality rate at 57.3 ng administered via micro-injection measured after 24 hrs relative to control. It is filed as functional. In outline: as §4
Data set [22] relates to Anopheles gambiae. In words: Insecticidal activity against five day old female adult Anopheles gambiae Kisumu assessed as mortality at 4.26 ug administered topically measured after 24 hrs relative to control. It is filed as functional. In outline: as §3
Data set [23] deals with Aedes aegypti. In words: Insecticidal activity against five day old female adult Aedes aegypti Mombasa assessed as mortality rate at 21 ng administered via micro-injection measured after 24 hrs relative to control. Type of data set: functional. In outline:
as §4

pIC50: −log10 of the molar value. Activity calls are given as the source filed them. The calls are words filed in the database; no cut-off is given here.

Consider `CCN1CCN(C(=O)COc2ccc(-c3ccccc3)cc2)CC1`, for which the pIC50 in data set [1], in [2], in [3] and in data set [4] was under 3.70 each time.

With `CN1CCN(CCCNC(=O)COc2ccc(-c3ccccc3)cc2)CC1`, the pIC50 in [1] was 4.89; in [2] it was 4.41; in data set [3], 3.94; in data set [4], 4.92. In addition, the Ratio IC50 in [5] and in data set [6] was 8.8 each time.

Take `CCN1CCN(C2CCN(C(=O)COc3ccc(I)cc3)CC2)CC1`: the negative-log IC50 (pIC50) was 5.44 in [1], 5.21 in [2], 4.70 in data set [3] and 5.82 in data set [4]. Besides, the Ratio IC50 in data set [5] and in data set [6] was 5.6 throughout.

With `O=C(COc1ccc(-c2ccccc2)cc1)N1CCCCC1`, in data set [7], the “inhibition (INH)” value is “Not Active”. Besides, the inhibition entry in data set [8], in data set [9] and in data set [10] was “inactive” each time.

As to `O=C(COc1ccc(-c2ccccc2)cc1)N1CCC(N2CCOCC2)CC1`, the pIC50 in data set [1] is under 3.70; in [2] it was under 3.70; in [3] it was 4.03; in data set [4], under 3.70.

For `CCN1CCN(C2CCN(C(=O)COc3ccc(-c4ccccc4)cc3)CC2)CC1`, the pIC50 in data set [4] is 6.66.

As for `CCN1CCN(C2CCN(C(=O)COc3ccc(-c4ccc([N+](=O)[O-])cc4)cc3)CC2)CC1`, the mortality in [11] stood at 31%; in data set [12], 69%; in data set [13], 64%. Moreover, the negative-log IC50 (pIC50) in data set [1] is 7.10; in data set [2], 6.89; in [3] it was 5.68; in data set [4], 6.96. The Ratio IC50 in data set [5] and in data set [6] was 19 throughout.

On to `CN1CCN(C2CCN(C(=O)COc3ccc(-c4ccccc4)cc3)CC2)CC1`, for which the mortality amounted to 66% in data set [14] and 58% in [15]. The negative logarithm of the IC50 (pIC50) is 6.62 in [1], 6.27 in [2], 5.00 in [3] and 6.60 in [4]. Also, the Ratio IC50 in [5] and in [6] was 40 each time.

Consider `O=C(COc1ccc(-c2ccccc2)cc1)N1CCOCC1`, for which the “inhibition (INH)” value in [7] was “Not Active”. Also, the inhibition entry in data set [8], in data set [9] and in data set [10] was “inactive” in each case.

`CNC(=O)Oc1cccc2c1OC(C)(C)O2` [BENDIOCARB]: in [16], the LD50 is 0.0018 µg.

`CCN1CCN(C2CCN(C(=O)COc3ccc4c(c3)CCC4=O)CC2)CC1`: the mortality in data set [11] is on record as 50%; in data set [17] it was 64%; in data set [18], 58%. Besides, the negative logarithm of the IC50 (pIC50) was 6.54 in [1], 6.42 in data set [2], 5.31 in data set [3] and 6.70 in [4]. Also, the Ratio IC50 in data set [5] and in data set [6] was 16 in each case.

On to `CN1CCN(CCCNC(=O)COc2ccc(I)cc2)CC1`, for which the negative-log IC50 (pIC50) in data set [1] is 3.94; in data set [2], 3.89; in data set [3] it was 3.86; in [4], 3.95. For the same molecule, the Ratio IC50 in data set [5] and in data set [6] was 1.2 throughout.

On to `CCN1CCN(C2CCN(C(=O)COc3ccc(-c4ccc(OC)cc4)cc3)CC2)CC1`, for which the pIC50 was 6.40 in data set [1], 6.02 in [2], 4.74 in data set [3] and 6.64 in data set [4]. The Ratio IC50 in data set [5] and in [6] was 45 in each case.

On to `CCN1CCN(C2CCN(C(=O)COc3ccc(-c4ccccc4F)cc3)CC2)CC1`, for which, in data set [19], the LD50 amounted to 2.13 µg. Further, the mortality turned out to be 75% in data set [11], 56% in data set [20], 55% in data set [21] and 88% in [22]. In addition, the pIC50 in [1] was 6.62; in data set [2], 6.15; in [3] it was 4.72; in [4] it was 6.66. Further, the Ratio IC50 in data set [5] and in [6] was 79 in each case.

As for `CCN1CCN(CCCNC(=O)COc2ccc(-c3ccc(OC)cc3)cc2)CC1`, the pIC50 in [1] is 5.24; in [2], 4.70; in data set [3] it was 3.96; in data set [4], 5.42. The Ratio IC50 in data set [5] and in [6] was 19 each time.

As to `O=C(COc1ccc(I)cc1)NCCCN1CCCCC1`, the pIC50 was 4.36 in [1], 4.51 in data set [2], 4.89 in [3] and 4.44 in data set [4]. In addition, the Ratio IC50 in [5] and in [6] was 0.3 each time.

Take `CCN1CCN(CCCNC(=O)COc2ccc(-c3ccccc3)cc2)CC1`: the pIC50 in data set [1] was 5.46; in data set [2], 4.80; in data set [3], 3.95; in [4], 5.48. In addition, the Ratio IC50 in data set [5] and in [6] was 32 throughout.

As to `CCN1CCN(CCCNC(=O)COc2ccc(I)cc2)CC1`, the negative-log IC50 (pIC50) was 4.37 in [1], 4.02 in data set [2], 4.06 in data set [3] and 4.14 in data set [4]. Besides, the Ratio IC50 in data set [5] and in data set [6] was 1.2 throughout.

Take `COc1ccc(-c2ccc(OCC(=O)NCCCN3CCCCC3)cc2)cc1`: the pIC50 is 5.35 in [1], 5.28 in [2], 4.85 in data set [3] and 5.41 in [4]. Further, the Ratio IC50 in [5] and in [6] was 3.1 in each case.

With `O=C(COc1ccc(-c2ccccc2)cc1)N1CCC(N2CCCCC2)CC1`, the pIC50 in data set [1] is 5.42; in data set [2], 5.38; in [3] it was 5.34; in data set [4], 5.40. Besides, the Ratio IC50 in data set [5] and in data set [6] was 1.2 throughout.

On to `CNC(=O)Oc1ccccc1OC(C)C` [PROPOXUR], for which the mortality in data set [23] is 85%. Besides, the LD50 in data set [16] was determined as 0.0054 µg.

For the molecule `COc1ccc(-c2ccc(OCC(=O)NCCCN3CCN(C)CC3)cc2)cc1`, the pIC50 in data set [1] is 4.60; in [2], 4.48; in [3] it was 3.72; in data set [4], 4.80. In addition, the Ratio IC50 in data set [5] and in data set [6] was 7.6 each time.

With `O=C(COc1ccc(-c2ccccc2)cc1)NCCCN1CCCCC1`, the negative logarithm of the IC50 (pIC50) was 5.00 in data set [1], 4.64 in data set [2], 4.24 in [3] and 5.00 in data set [4]. Also, the Ratio IC50 in data set [5] and in data set [6] was 5.7 throughout.

The values above are taken from ChEMBL document CHEMBL4265992, “Noncovalent Inhibitors of Mosquito Acetylcholinesterase 1 with Resistance-Breaking Potency” (J Med Chem, 2018).
